Active and inactive are the calls of the source. The calls are words filed in the database; no cut-off is given here.
Columns and labels:
MCF7 [1] = assay: Cytotoxicity against human MCF7 cells assessed as growth inhibition at 12.5 ug/ml after 24 hrs by SRB assay; assay type: functional
Method in brief: (§1)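 MCF-7 (ATCC) kept in RPMI-1640 with penicillin/streptomycin and FBS, used at 90% confluence and seeded at 5×10^4–10^5 cells/well. Exposed to 5, 12.5, 25 or 50 µg/mL of compound in DMSO for 24, 48 or 72 h, with vehicle-treated controls and 6 wells per concentration. Cells fixed in cold TCA and stained with 0.4% SRB; dye taken up in 10 mM Tris pH 10.5 and read at 564 nm. Result given as % growth inhibition versus control.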

MCF7 [2] = assay: Cytotoxicity against human MCF7 cells assessed as growth inhibition at 25 ug/ml after 24 hrs by SRB assay; assay type: functional; method in brief: as §1
MCF7 [3] = assay: Cytotoxicity against human MCF7 cells assessed as growth inhibition at 50 ug/ml after 24 hrs by SRB assay; assay type: functional, cell-based; method in brief: as §1
MCF7 [4] = assay: Cytotoxicity against human MCF7 cells assessed as growth inhibition at 12.5 ug/ml after 48 hrs by SRB assay; assay type: functional, cell-based; method in brief: as §1
MCF7 [5] = assay: Cytotoxicity against human MCF7 cells assessed as growth inhibition at 25 ug/ml after 48 hrs by SRB assay; assay type: functional, cell-based; method in brief: as §1
MCF7 [6] = assay: Cytotoxicity against human MCF7 cells assessed as growth inhibition at 50 ug/ml after 48 hrs by SRB assay; assay type: functional, cell-based; method in brief: as §1
MCF7 [7] = assay: Cytotoxicity against human MCF7 cells assessed as growth inhibition at 5 ug/ml after 72 hrs by SRB assay relative to control; assay type: functional; method in brief: as §1
MCF7 [8] = assay: Cytotoxicity against human MCF7 cells assessed as growth inhibition after 24 hrs by SRB assay; assay type: functional, cell-based; settings: MCF7, 24 h; method in brief: as §1
MCF7 [9] = assay: Cytotoxicity against human MCF7 cells assessed as growth inhibition after 48 hrs by SRB assay; assay type: functional, cell-based; settings: MCF7, 48 h; method in brief: as §1
MCF7 [10] = assay: Cytotoxicity against human MCF7 cells assessed as growth inhibition after 72 hrs by SRB assay; assay type: functional, cell-based; settings: MCF7, 72 h; method in brief: as §1
MCF7 [11] = assay: Reduction in VEGF mRNA expression in human MCF7 cells by RT-PCR relative to control; assay type: functional, cell-based
Method in brief: (§2)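 RNA taken from MCF-7 cells after 48 h treatment in the cytotoxicity study, then oligo(dT)-primed reverse transcription (25 °C 10 min, 42 °C 1 h). Semi-quantitative PCR run with VEGF 40 cycles (59 °C annealing), CYP19 50 cycles (60 °C), hAP-2γ 20 cycles (65 °C) and β-actin 40 cycles (60 °C). Gel band intensity expressed as a ratio to β-actin; P<0.05.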

MCF7 [12] = assay: Reduction in CYP19 mRNA expression in human MCF7 cells by RT-PCR relative to control; assay type: functional, cell-based; method in brief: as §2
MCF7 [13] = assay: Reduction in AP-2 gamma mRNA expression in human MCF7 cells by RT-PCR relative to control; assay type: functional, cell-based; method in brief: as §2
MCF7 [14] = assay: Cytotoxicity against human MCF7 cells assessed as growth inhibition at 5 ug/ml after 48 hrs by SRB assay; assay type: functional, cell-based; method in brief: as §1
MCF7 [15] = assay: Cytotoxicity against human MCF7 cells assessed as growth inhibition at 12.5 ug/ml after 72 hrs by SRB assay; assay type: functional; settings: MCF7, 72 h, read-out: GI; method in brief: as §1

C[C@]12CC[C@H](O)C[C@@H]1CC[C@@H]1[C@@H]2CC[C@@]2(C)[C@H]1CC[C@]21OC1C(=O)c1ccccc1 (stereo partly specified)
growth inhibition (GI) (MCF7 [1]): Active | growth inhibition (GI) (MCF7 [2]): Active | growth inhibition (GI) (MCF7 [3]): Active | growth inhibition (GI) (MCF7 [4]): Active | growth inhibition (GI) (MCF7 [5]): Active | growth inhibition (GI) (MCF7 [6]): Active | growth inhibition (GI) (MCF7 [7]): Active | IC50 (MCF7 [8]): 17.1 µM | IC50 (MCF7 [9]): 7.3 µM | IC50 (MCF7 [10]): 17.3 µM | Activity (MCF7 [11]): Active | Activity (MCF7 [12]): Active | Activity (MCF7 [13]): Active

C[C@]12CC[C@H]3[C@@H](CCC4=CC(=O)CC[C@@]43C)[C@@H]1CC[C@@H]2n1c(=S)n(-c2ccccc2)c(=O)c2cc(F)ccc21
growth inhibition (GI) (MCF7 [2]): Active | growth inhibition (GI) (MCF7 [3]): Active | growth inhibition (GI) (MCF7 [5]): Active | growth inhibition (GI) (MCF7 [6]): Active | growth inhibition (GI) (MCF7 [7]): Active | IC50 (MCF7 [8]): 17.7 µM | IC50 (MCF7 [9]): 11.5 µM | IC50 (MCF7 [10]): 16 µM | Activity (MCF7 [11]): Active | Activity (MCF7 [12]): Active | Activity (MCF7 [13]): Active

CC(=O)O[C@H]1CC[C@@]2(C)[C@@H](CC[C@@H]3[C@@H]2CC[C@]2(C)c4nc(CC#N)sc4C[C@@H]32)C1
inhibition of growth at 12.5 µg/mL (MCF7 [1]; MCF7, 24 h, read-out: GI): 91% | inhibition of growth at 25 µg/mL (MCF7 [2]; MCF7, 24 h, read-out: GI): 85% | growth inhibition (GI) (MCF7 [3]): Active | growth inhibition (GI) (MCF7 [14]): Active | growth inhibition (GI) (MCF7 [4]): Active | growth inhibition (GI) (MCF7 [5]): Active | growth inhibition (GI) (MCF7 [6]): Active | inhibition of growth at 5 µg/mL (MCF7 [7]; MCF7, 72 h, read-out: GI): 93% | inhibition of growth at 12.5 µg/mL (MCF7 [15]): 91% | IC50 (MCF7 [8]): 2.9 µM | IC50 (MCF7 [9]): 2.5 µM | IC50 (MCF7 [10]): 2.9 µM | Activity (MCF7 [11]): Active | Activity (MCF7 [12]): Active | Activity (MCF7 [13]): Active

CC(=O)O[C@H]1CC[C@@]2(C)[C@@H](CC[C@@H]3[C@@H]2CC[C@]2(C)/C(=N/C4CCNN=C4O)CC[C@@H]32)C1 (stereo partly specified)
growth inhibition (GI) (MCF7 [2]): Active | growth inhibition (GI) (MCF7 [3]): Active | growth inhibition (GI) (MCF7 [4]): Active | growth inhibition (GI) (MCF7 [5]): Active | growth inhibition (GI) (MCF7 [6]): Active | growth inhibition (GI) (MCF7 [7]): Active | IC50 (MCF7 [8]): 18.5 µM | IC50 (MCF7 [9]): 9.9 µM | IC50 (MCF7 [10]): 11.5 µM | Activity (MCF7 [11]): Active | Activity (MCF7 [12]): Active | Activity (MCF7 [13]): Active

C[C@]12CC[C@H]3[C@@H](CCC4=C[C@]5(CC[C@@]43C)OC5C(=O)c3ccccc3)[C@@H]1CC[C@@H]2O (stereo partly specified)
growth inhibition (GI) (MCF7 [1]): Active | growth inhibition (GI) (MCF7 [2]): Active | growth inhibition (GI) (MCF7 [3]): Active | growth inhibition (GI) (MCF7 [5]): inactive | growth inhibition (GI) (MCF7 [6]): Active | growth inhibition (GI) (MCF7 [7]): Active | IC50 (MCF7 [8]): 15.1 µM | IC50 (MCF7 [9]): 16 µM | IC50 (MCF7 [10]): 12 µM | Activity (MCF7 [11]): Active | Activity (MCF7 [12]): Active | Activity (MCF7 [13]): Active

COc1cccc2c1C(=O)c1c(O)c3c(c(O)c1C2=O)C[C@@](O)(C(=O)CO)C[C@@H]3O[C@H]1C[C@H](N)[C@H](O)[C@H](C)O1
Activity (MCF7 [11]): Active | Activity (MCF7 [12]): Active | Activity (MCF7 [13]): Active

CC(=O)O[C@H]1CC[C@@]2(C)[C@@H](CC[C@@H]3[C@@H]2CC[C@]2(C)/C(=N/c4ccc(S(=O)(=O)N(CCO)c5ncccn5)cc4)CC[C@@H]32)C1
growth inhibition (GI) (MCF7 [1]): Active | growth inhibition (GI) (MCF7 [2]): Active | growth inhibition (GI) (MCF7 [3]): Active | growth inhibition (GI) (MCF7 [4]): Active | growth inhibition (GI) (MCF7 [5]): Active | growth inhibition (GI) (MCF7 [6]): inactive | growth inhibition (GI) (MCF7 [7]): Active | IC50 (MCF7 [8]): 14.7 µM | IC50 (MCF7 [9]): 7.5 µM | IC50 (MCF7 [10]): 10 µM | Activity (MCF7 [11]): Active | Activity (MCF7 [12]): Active | Activity (MCF7 [13]): Active

C[C@]12CC[C@H]3[C@@H](CCC4=CC(=O)CC[C@@]43C)[C@@H]1CC[C@@H]2n1c(=S)n(-c2ccccc2)c(=O)c2ccccc21
growth inhibition (GI) (MCF7 [1]): Active | growth inhibition (GI) (MCF7 [2]): Active | growth inhibition (GI) (MCF7 [3]): Active | growth inhibition (GI) (MCF7 [5]): Active | growth inhibition (GI) (MCF7 [6]): Active | growth inhibition (GI) (MCF7 [7]): Active | IC50 (MCF7 [8]): 13.1 µM | IC50 (MCF7 [9]): 12.5 µM | IC50 (MCF7 [10]): 17.5 µM | Activity (MCF7 [11]): Active | Activity (MCF7 [12]): Active | Activity (MCF7 [13]): Active
